Results on six compounds are retold here after ChEMBL document CHEMBL5036331 (J Med Chem, 2021).

Series [1] can be described thus: Aqueous solubility of the compound at pH 6.5 for 24 hrs by HPLC-MS/MS. It is filed as physicochemical.
The subject of the next series is A2780. Description: cells. It is filed as functional, cell-based. The conditions noted are these: Homo sapiens, A2780, 96 h.
Series [2] can be described thus: Clearance in Wistar-Han rat hepatocytes at 1 uM measured for 2 to 90 mins by LC-MS/MS. It is filed as ADME, cell-based, Hepatocyte. The conditions noted are these: Wistar-Han, time 2-90 min.
A short description of series [3]: Metabolic stability in Wistar-Han rat hepatocytes at 1 uM measured for 2 to 90 mins by LC-MS/MS. It is filed as ADME, cell-based, Hepatocyte. The conditions noted are these: time 2-90 min.
Series [4] can be described thus: Efflux ratio of apparent permeability across basolateral to apical side over apical to basolateral side in human Caco2 cells at 2 uM incubated for 2 hrs. The conditions noted are these: Caco-2. For orientation: Caco-2 cells form a polarised layer with tight junctions and transporters.
Series [5] is described as follows: Apparent permeability of the compound across apical side to basolateral side in human CaCo-2 cells at 2 uM incubated for 2 hrs. It is filed as ADME, cell-based. An outline of the steps: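 Caco-2 monolayers with TEER of at least 400 Ω·cm². Compound (predissolved in DMSO) added apically or basolaterally at a final 2 μM and incubated 2 h at 37 °C, in triplicate. Both compartments were sampled before and after, MeOH-precipitated and analysed by LC–MS/MS. Papp = (Vr/P0)(1/S)(P2/t).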

Converted amounts (≈) assume the structure as drawn.

As to `COc1cc(F)ccc1-c1nc(Nc2cc(F)cc(CS(=O)(CCCO)=NC#N)c2)ncc1F` (configuration not stated), the solubility at 24 h in series [1] came to 0.5 µg/mL (≈ 1.02 µM). The IC50 in the series with A2780 amounted to 262 nM. Further, the CLhep predicted at 1 µM in series [2] was 58.3 mL/min/kg.

With `COc1cc(F)ccc1-c1nc(Nc2cc(F)c(F)c(CS(C)(=N)=O)c2)ncc1F` (configuration not stated), the Stability result in series [3] was “Stable”. Further, the CLhep predicted at 1 µM in series [2] was 41.7 mL/min/kg.

Turning to `COc1cc(F)ccc1-c1nc(Nc2cc(F)cc(CS(C)(=N)=O)c2)ncc1F` (stereo in doubt; 9), the solubility at 24 h in series [1] was found to be 24 µg/mL (≈ 56.8 µM). Moreover, in series [2], the CLhep predicted at 1 µM is 28.3 mL/min/kg.

For the compound `COc1cc(CS(C)(=N)=O)cc(Nc2ncc(F)c(-c3ccc(F)cc3OC)n2)c1` (configuration not stated), in series [1], the solubility at 24 h was 5 µg/mL (≈ 11.5 µM). Also, the CLhep predicted at 1 µM in series [2] is 38.3 mL/min/kg.

For `COc1cc(F)ccc1-c1nc(Nc2cncc(CS(C)(=N)=O)c2)ncc1F` (configuration not stated), in series [1], the concentration in solution (solubility at 24 h) was 103 µg/mL (≈ 254 µM). Moreover, the efflux ratio at 2 h, 2 µM in series [4] was over 10. This compound registered an IC50 with A2780 of 46 nM. The Papp A→B at 2 h, 2 µM in series [5] was determined as 2.3 ×10⁻⁶ cm/s. Moreover, in series [2], the CLhep predicted at 1 µM is 18.3 mL/min/kg.

In the case of `COc1cc(F)ccc1-c1nc(Nc2cc(F)cc(CS(=N)(=O)CCCN)c2)ncc1F` (configuration not stated), the concentration in solution in series [1] (solubility at 24 h) was 294 µg/mL (≈ 632 µM). The compound further returned an IC50 with A2780 of 226 nM. In addition, the CLhep predicted at 1 µM in series [2] was 18.3 mL/min/kg.

One may read the solubility as the concentration that dissolves in the medium under given conditions. Lower therefore signals a poorly soluble substance. For orientation: IC50 means the concentration needed to halve the response being measured. Read a high IC50 as a need for much substance. By efflux ratio is commonly meant the permeability from basolateral to apical divided by that in the opposite direction, in the common usage. As usually defined, the Papp A→B is how fast a substance crosses the layer from the apical side.
